The text below walks through data of ChEMBL document CHEMBL1130213, “Synthesis and pharmacological characterization of aminocyclopentanetricarboxylic acids: new tools to discriminate between metabotropic glutamate receptor subtypes” (J Med Chem, 1997).

In assay [1] the target is Metabotropic glutamate receptor 1 (Homo sapiens, UniProt Q13255). Put plainly: Agonist activity against Metabotropic glutamate receptor 1 expressed in HEK 293 cells was evaluated by measuring total inositol phosphate accumulation; No effect at 1 mM. Format: functional, cell-based. To be noted: hek293.
The target in assay [2] is T1, Metabotropic glutamate receptor 4 (Homo sapiens, UniProt Q14833). Description: Agonist activity against Metabotropic glutamate receptor 4 expressed in HEK 293 cells was evaluated by measuring total inositol phosphate accumulation. In kind it is functional, cell-based, HEK293.
Assay [3] concerns the target T2, Metabotropic glutamate receptor 2 (Homo sapiens, UniProt Q14416). Put plainly: Agonist activity against Metabotropic glutamate receptor 2 expressed in HEK 293 cells was evaluated by measuring total inositol phosphate accumulation; No effect at 1 mM. In kind it is functional, cell-based. To be noted: hek293.
Target sequence in this assay (Q14416 whole entry): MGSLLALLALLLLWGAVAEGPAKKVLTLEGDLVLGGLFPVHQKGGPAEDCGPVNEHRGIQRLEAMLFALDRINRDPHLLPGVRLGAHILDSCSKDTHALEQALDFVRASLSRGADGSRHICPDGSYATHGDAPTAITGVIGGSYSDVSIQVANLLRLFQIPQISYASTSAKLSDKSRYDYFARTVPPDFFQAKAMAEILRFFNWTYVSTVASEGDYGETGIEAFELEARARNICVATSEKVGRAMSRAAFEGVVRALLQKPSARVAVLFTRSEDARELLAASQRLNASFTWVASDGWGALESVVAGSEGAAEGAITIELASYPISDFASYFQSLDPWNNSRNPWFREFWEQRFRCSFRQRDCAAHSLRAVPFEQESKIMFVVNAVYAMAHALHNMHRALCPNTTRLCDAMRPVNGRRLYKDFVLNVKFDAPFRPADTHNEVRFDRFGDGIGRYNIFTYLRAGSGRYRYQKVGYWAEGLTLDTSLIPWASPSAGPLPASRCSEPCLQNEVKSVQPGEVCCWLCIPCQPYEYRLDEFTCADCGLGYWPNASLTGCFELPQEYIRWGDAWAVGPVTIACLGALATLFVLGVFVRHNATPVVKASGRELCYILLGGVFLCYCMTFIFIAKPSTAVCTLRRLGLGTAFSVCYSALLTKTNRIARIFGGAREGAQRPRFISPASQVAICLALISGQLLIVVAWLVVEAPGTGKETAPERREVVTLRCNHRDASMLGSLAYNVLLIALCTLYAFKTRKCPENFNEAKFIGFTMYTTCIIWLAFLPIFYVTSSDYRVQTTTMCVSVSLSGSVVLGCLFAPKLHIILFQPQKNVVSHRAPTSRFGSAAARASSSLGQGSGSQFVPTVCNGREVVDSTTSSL
Assay [4] addresses T1, Metabotropic glutamate receptor 4. Description: Agonist activity against Metabotropic glutamate receptor 4 expressed in HEK 293 cells was evaluated by measuring total inositol phosphate accumulation; No effect at 1 mM. Format: functional, cell-based. To be noted: hek293.
The target in assay [5] is T2, Metabotropic glutamate receptor 2. Description: Antagonist activity against Metabotropic glutamate receptor 2 expressed in HEK 293 cells was evaluated by measuring total inositol phosphate accumulation; No effect at 1 mM. Format: functional, cell-based. The note with it: HEK293.
Target sequence in this assay (Q14416 19-872 limits assumed): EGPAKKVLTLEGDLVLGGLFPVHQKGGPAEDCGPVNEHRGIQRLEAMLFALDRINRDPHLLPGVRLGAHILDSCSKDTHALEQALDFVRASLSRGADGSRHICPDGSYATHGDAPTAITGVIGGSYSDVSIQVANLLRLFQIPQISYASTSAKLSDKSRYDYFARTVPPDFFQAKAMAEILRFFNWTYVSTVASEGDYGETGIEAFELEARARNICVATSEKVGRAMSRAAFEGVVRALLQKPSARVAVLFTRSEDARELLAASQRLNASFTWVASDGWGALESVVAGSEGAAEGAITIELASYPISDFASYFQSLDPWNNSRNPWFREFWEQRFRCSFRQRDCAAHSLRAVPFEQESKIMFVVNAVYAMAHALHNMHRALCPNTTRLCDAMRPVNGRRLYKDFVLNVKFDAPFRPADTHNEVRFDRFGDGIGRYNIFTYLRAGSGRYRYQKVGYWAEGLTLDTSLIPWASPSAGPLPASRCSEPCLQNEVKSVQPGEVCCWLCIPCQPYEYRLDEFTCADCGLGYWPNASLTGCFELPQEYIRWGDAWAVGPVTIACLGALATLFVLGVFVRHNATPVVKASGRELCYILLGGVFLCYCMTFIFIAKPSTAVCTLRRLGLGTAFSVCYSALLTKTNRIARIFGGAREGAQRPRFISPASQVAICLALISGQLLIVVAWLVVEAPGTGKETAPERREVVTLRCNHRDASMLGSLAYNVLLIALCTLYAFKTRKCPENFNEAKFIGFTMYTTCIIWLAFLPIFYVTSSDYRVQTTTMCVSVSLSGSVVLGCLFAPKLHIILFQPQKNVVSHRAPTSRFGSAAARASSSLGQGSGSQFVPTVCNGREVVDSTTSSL
Assay [6] has the same target. Description: Agonist activity against Metabotropic glutamate receptor 2 expressed in HEK 293 cells was evaluated by measuring total inositol phosphate accumulation. In kind it is functional, cell-based, HEK293. The essentials:
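HEK 293 cells in DMEM with 10% fetal calf serum, electroporated with receptor plasmid (mGluR1a 0.3 μg, or mGluR2 2 μg co-expressed with Gqi9). Cells labeled overnight with [3H]myo-inositol, then stimulated 30 min with agonist in 10 mM LiCl. IP produced expressed over membrane radioactivity. Basal taken with glutamate pyruvate transaminase (1 unit/mL) plus 2 mM pyruvate. EC50 from logistic fit; triplicates.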
Target sequence in this assay (Q14416 whole entry): as the sequence (Q14416 whole entry) above

T1 sequence (Q14833 whole entry): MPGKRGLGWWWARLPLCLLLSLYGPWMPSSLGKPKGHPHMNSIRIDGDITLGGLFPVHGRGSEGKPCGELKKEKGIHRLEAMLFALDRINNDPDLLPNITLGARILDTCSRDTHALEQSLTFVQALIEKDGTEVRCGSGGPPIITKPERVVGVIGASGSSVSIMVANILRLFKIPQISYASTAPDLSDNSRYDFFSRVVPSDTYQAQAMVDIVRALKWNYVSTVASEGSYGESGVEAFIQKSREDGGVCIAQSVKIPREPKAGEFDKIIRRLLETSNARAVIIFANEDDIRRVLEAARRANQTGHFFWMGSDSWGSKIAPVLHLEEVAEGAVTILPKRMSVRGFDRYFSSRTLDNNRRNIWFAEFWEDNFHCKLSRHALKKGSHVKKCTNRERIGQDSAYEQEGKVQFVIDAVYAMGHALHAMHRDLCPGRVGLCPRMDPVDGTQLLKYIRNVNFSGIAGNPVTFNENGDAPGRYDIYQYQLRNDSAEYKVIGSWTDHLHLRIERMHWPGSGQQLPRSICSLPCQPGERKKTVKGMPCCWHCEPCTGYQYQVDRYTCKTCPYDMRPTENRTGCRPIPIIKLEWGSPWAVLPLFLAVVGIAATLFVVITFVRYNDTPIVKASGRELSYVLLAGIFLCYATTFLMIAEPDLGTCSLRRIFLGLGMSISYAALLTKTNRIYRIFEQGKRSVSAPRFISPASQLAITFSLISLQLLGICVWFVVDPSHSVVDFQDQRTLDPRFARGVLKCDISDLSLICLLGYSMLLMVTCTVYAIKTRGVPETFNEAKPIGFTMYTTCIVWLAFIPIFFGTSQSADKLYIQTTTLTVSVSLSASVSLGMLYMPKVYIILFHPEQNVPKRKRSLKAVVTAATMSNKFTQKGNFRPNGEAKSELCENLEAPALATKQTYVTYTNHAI
Chain of Metabotropic glutamate receptor 1 (Q13255 whole entry): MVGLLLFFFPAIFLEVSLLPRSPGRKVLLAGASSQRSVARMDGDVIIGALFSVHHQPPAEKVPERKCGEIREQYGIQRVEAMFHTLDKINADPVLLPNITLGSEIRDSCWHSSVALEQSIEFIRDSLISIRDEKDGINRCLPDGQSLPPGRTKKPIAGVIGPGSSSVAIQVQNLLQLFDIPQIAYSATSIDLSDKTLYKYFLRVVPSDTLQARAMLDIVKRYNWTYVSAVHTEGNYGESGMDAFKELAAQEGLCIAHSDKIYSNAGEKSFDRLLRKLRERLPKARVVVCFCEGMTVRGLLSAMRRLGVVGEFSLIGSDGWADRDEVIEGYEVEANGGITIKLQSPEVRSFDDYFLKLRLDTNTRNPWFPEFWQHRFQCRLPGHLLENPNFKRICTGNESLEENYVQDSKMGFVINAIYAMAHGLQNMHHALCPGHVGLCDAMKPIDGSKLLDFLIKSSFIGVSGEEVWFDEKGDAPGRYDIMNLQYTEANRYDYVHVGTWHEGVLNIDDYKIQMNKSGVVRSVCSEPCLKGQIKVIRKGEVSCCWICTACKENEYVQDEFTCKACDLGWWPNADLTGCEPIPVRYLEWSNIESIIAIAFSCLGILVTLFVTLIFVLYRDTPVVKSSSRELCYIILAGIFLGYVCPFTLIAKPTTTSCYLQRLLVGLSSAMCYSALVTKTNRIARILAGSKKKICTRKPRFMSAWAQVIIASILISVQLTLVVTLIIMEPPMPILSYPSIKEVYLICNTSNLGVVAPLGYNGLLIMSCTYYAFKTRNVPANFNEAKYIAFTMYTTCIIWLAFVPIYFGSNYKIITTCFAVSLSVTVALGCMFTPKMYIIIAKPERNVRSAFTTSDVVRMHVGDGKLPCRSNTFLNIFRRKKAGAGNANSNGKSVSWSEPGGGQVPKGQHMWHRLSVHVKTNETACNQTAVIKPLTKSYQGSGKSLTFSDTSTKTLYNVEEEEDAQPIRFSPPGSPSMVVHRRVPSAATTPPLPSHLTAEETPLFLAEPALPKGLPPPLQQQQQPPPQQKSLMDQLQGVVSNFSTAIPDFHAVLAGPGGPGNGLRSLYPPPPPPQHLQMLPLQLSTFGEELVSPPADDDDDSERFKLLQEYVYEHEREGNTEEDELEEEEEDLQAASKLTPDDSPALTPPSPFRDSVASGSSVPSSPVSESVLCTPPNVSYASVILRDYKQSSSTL

As to `NC1(C(=O)O)C[C@H](C(=O)O)[C@@H](C(=O)O)C1`, the EC50 result in assay [1] is “No effect”; in assay [2], 8.8 µM; in assay [3], “No effect”.
For `N[C@]1(C(=O)O)C[C@H](C(=O)O)[C@H](C(=O)O)C1`, the EC50 entry in assay [1], in assay [4] and in assay [3] was “No effect” throughout.
`NC1(C(=O)O)C[C@@H](C(=O)O)[C@H](C(=O)O)C1`: the EC50 entry in assay [1], in assay [4] and in assay [3] was “No effect” throughout.
Regarding `N[C@@]1(C(=O)O)C[C@H](C(=O)O)[C@H](C(=O)O)C1`, the half-maximal effective concentration (EC50) result in assay [1] is “No effect”; in assay [2], 7.2 µM; in assay [3], “No effect”. The Kb entry in assay [5] was “No effect”.
`N[C@]1(C(=O)O)CC[C@H](C(=O)O)C1` yielded a half-maximal effective concentration (EC50) in assay [6] of 110 µM.
In the case of `N[C@]1(C(=O)O)CC[C@@H](C(=O)O)C1`, the EC50 entry in assay [4] was “No effect”; in assay [6], over 1000 µM.
In assay [6], `N[C@@]1(C(=O)O)CC[C@@H](C(=O)O)C1` displayed an EC50 of 18 µM.
On to `NC1(C(=O)O)CC(C(=O)O)C(C(=O)O)C1` (racemic), for which the figures for the half-maximal effective concentration (EC50) entry in assay [1], in assay [2] and in assay [3] were “No effect”, 40 µM and “No effect”, respectively.
Compound `N[C@@]1(C(=O)O)CC[C@H](C(=O)O)C1` returned an EC50 in assay [6] of 13 µM.
